The list is not random: actives were taken first. Their share in the collection is about 2.9%.
HSP90 inh – blocks HSP90-mediated luciferase refolding in reticulocyte lysate; Rabbit reticulocyte lysate, luciferase refolding luminescence, 3 h; inhibition, % at 5.6 µM; hit rate 0.91% among 290,000; AID 1789;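 active = inhibition above the screen-wide mean plus 3 SD, computed separately per campaign, cut at about 16% in these data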;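 note: 0% = DMSO wells and 100% = 60 µM geldanamycin wells; inhibitors lower the luminescence because luciferase stays unfolded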
SENP6 block – blocks the human protease SENP6. Q9GZR1. Recombinant SENP6 catalytic domain, aminoluciferin luminescence. inhibition, % at 10 µM. hit rate 1.8% among 330,000;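 active = inhibition above about 50% at the single tested dose, limit read from the data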;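 note: plate controls were DMSO wells with enzyme for no effect and DMSO wells lacking enzyme for full effect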
Target sequence (Q9GZR1 628-1112 limits assumed): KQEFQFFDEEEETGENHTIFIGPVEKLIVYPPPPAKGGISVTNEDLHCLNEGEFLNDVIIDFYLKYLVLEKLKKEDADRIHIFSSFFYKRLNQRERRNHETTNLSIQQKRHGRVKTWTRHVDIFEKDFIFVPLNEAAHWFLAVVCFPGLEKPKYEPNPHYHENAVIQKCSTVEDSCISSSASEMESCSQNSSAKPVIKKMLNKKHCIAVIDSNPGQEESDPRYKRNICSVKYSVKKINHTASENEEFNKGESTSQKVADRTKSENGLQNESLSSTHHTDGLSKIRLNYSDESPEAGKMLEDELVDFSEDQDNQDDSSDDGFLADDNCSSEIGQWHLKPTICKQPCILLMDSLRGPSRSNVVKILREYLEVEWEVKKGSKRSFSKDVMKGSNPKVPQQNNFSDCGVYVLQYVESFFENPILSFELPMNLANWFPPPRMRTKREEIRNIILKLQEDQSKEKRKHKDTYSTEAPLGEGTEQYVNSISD
SENP8 block-1 – SENP8 (human) protease inhibition; Q96LD8; recombinant SENP8, Nedd8 substrate fluorescence; inhibition, % at 20 µM; hit rate 0.64% among 360,000; in the data active = inhibition mostly above about 40%, no sharp cut-off; inactive = mostly below about 27%
SENP1 FRET inh – SENP1 (human) catalytic domain inhibition; Q9P0U3; recombinant SENP1 catalytic domain, CyPet-SUMO1-YPet FRET cleavage; inhibition, % at 10 µM; hit rate 0.21% among 360,000; AID 624204;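 active = inhibition at least 30% at 10 µM, raw YFP signal under a set limit, fluorescence ratio 0.5 to 1.5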;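 note: 0% = enzyme with DMSO and 100% = no enzyme wells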
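Test system: hSENP1 catalytic domain, recombinant; Amount: 20 pM final SENP1 enzyme; Medium: Tris pH 8 buffer plus EDTA, NaCl, BME, BSA, NP40, catalase; Schedule: 50 min enzyme reaction, room temperature, light-protected; Technique: FRET fluorescence in CFP and YFP emission channels; Controls: no-enzyme wells low, DMSO-plus-enzyme wells high control.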
SENP8 block-2 – SENP8 protease inhibition; inhibition, % at 10 µM; Q96LD8; AID 2540; hit rate 1.2% among 330,000; purified SENP8, Z-RLRGG-aminoluciferin cleavage, luminescence; in the data active = inhibition above about 50%
SENP7 block – inhibitors of human SENP7 protease; recombinant SENP7, Z-RLRGG-aminoluciferin luminescence, 40 min; inhibition, % at 5 µM; hit rate 1.5% among 330,000; AID 434973;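 active = inhibition above about 50% at the single test dose, limit read from the data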;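 note: plate controls were DMSO with enzyme for no effect and no enzyme buffer wells for full effect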
HSP90 inh confirm – confirmation of HSP90 inhibitors; shares compounds with HSP90 inh; rabbit reticulocyte lysate, luciferase refolding luminescence, 3 h; inhibition, % at 5.9 µM; hit rate 64% among 2,300; in the data active = inhibition above about 18%;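 note: 0% = vehicle wells and 100% = reference inhibitor wells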
FLuc counter – counter-screen for HSP90 inhibitors: inhibitors of firefly luciferase. hit rate 48% among 2,300. AID 1847. purified native firefly luciferase, luminescence. inhibition, % at 5.9 µM. shares compounds with HSP90 inh;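 active = inhibition above the mean inhibition of all tested sample wells plus 3 SD, cut at about 10% in these data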;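 note: 0% = DMSO with luciferase and 100% = wells lacking luciferase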
Starred values were filed as active, the others as inactive; nt = no result shown.

SMILES	HSP90 inh	SENP6 block	SENP8 block-1	SENP1 FRET inh	SENP8 block-2	SENP7 block	HSP90 inh confirm	FLuc counter
O=[N+]([O-])c1ccc(S(=O)(=O)Nc2ccc3c(c2)OCCO3)cc1	27*	11	30	1	13	-3	5	-3
O=C(NCCc1ccc(Cl)cc1)c1ccc2c(c1)OCCO2	18*	4	8	2	-14	-20	27*	23*
COc1ccc(-c2nnc(SCc3cc(C)ccc3C)n2N)cc1	-3	-13	12	3	-4	7	nt	nt
Cc1ccc(NC(=O)Cn2cnc3c(NCc4ccccc4)ncnc32)cc1C	nt	nt	7	1	nt	6	nt	nt
CC(C)n1c(-c2ccc(N(C)C)cc2)nc2ccccc21	9	10	-493	1	6	-10	nt	nt
COc1ccc(OC)c(NC(=O)c2[nH]c(C)c(C(C)=O)c2C)c1	27*	6	-16	0	-2	2	-2	-4
COc1ccc(NC(=O)OC(CN2CCCCC2)C(F)(F)F)cc1 (stereo not given)	18*	5	9	2	1	0	-4	-10
COCCN1C(=O)Cc2c1nc(N)c1c(N)nc(N3CCN(c4ccc(F)cc4)CC3)c(C#N)c21	3	-2	-453	-23	-3	12	nt	nt
NC(=O)c1ccc(N=Nc2c(-c3ccccc3)[nH]n(-c3ccccc3)c2=O)cc1	1	-7	nt	nt	-3	10	nt	nt
Cc1nn(C)c(Sc2ccccn2)c1[N+](=O)[O-]	0	10	7	3	4	0	nt	nt
OC(COc1cccc2ccccc12)CN1CCN(c2ccccc2)CC1 (stereo not given)	12	5	23	2	-4	7	7	0
O=c1c(O)c(-c2cccs2)oc2ccc(Cl)cc12	-1	4	-312	-24	-6	-3	nt	nt
CC1(C(=O)NCc2ccco2)Cc2c(-c3cccc(C(N)=O)c3)ccnc2O1 (stereo not given)	nt	nt	8	2	nt	nt	nt	nt
CCCCN(C)S(=O)(=O)c1c(C)[nH]c(=O)[nH]c1=O	25*	-5	13	2	-2	14	1	-7
CCNC(=S)N/N=C/c1ccccc1[N+](=O)[O-]	20*	-4	9	0	-2	-3	0	-3
CCC(=O)Nc1cccc(-c2cc3ccccc3oc2=O)c1	19*	5	-203	1	4	5	32*	19*
O=C(NCCc1cccc(Cl)c1)c1ccc(OC2CCN(Cc3ccccn3)CC2)cc1	22*	4	5	-14	-3	-3	19*	-6
COc1ccc(N2CCC(CNS(=O)(=O)c3cccc(C(F)(F)F)c3)C2)cc1 (stereo not given)	59*	-5	8	-1	-2	-1	2	-1
Nc1sc2c(c1C(=O)c1ccccc1)CCCC2	31*	-7	6	0	-1	8	11	1
O=C(Nc1ccc2c(c1)nc1n2CCSC1)c1ccco1	35*	-3	-75	-88	-2	5	45*	20*
COc1cccc2c1-c1c(C(=O)O)cccc1C2=O	2	4	7	-1	7	0	nt	nt
COc1ccccc1C(=O)Nc1nnc(-c2ccco2)s1	4	-24	-329	2	-6	-9	nt	nt
N/C(=N\OC(=O)Cc1ccccc1)c1ccccn1	0	-6	26	5	-8	-12	nt	nt
Cc1cc(C(=O)CN2CCC(C)CC2)c(C)n1-c1ccccc1F	53*	5	29	-3	-7	-4	58*	28*
O=C(Nc1ccc(N2CCOCC2)cc1)c1cccc2ccccc12	0	-16	10	0	1	3	nt	nt
SMILES	HSP90 inh	SENP6 block	SENP8 block-1	SENP1 FRET inh	SENP8 block-2	SENP7 block	HSP90 inh confirm	FLuc counter
COc1ccc(C(=O)Nc2nnc(SCC(=O)NC3CC3)s2)cc1	23*	-3	-8	2	12	30	29*	16*
CCOC(=O)c1cccc(-c2ccc(C=O)o2)c1	-1	28	11	-2	1	-1	nt	nt
COc1ccc(/C=N/N=C(\N)c2nonc2N)cc1OC	-2	17	13	0	11	26	nt	nt
CC(=O)/C=C1\OCc2cc(OCc3ccccc3)ccc21	nt	nt	20	1	nt	nt	nt	nt
Cc1nnc(NC(=O)c2cc3ccccc3o2)s1	-4	-2	-14	1	-5	2	nt	nt
CCOc1ccc(N(CC(=O)N2CCCCCC2)S(=O)(=O)c2ccc(F)cc2)cc1	35*	-22	3	-1	-14	-12	-4	-7
CCC(=O)Nc1ccccc1C(=O)OCC(=O)c1ccccc1	52*	0	6	3	-11	-8	66*	-30
Cc1ccccc1NC(=O)c1ccc2c(c1)OCCO2	2	22	23	-1	-3	0	nt	nt
NC(=O)Cc1ncc(C(F)(F)F)cc1Cl	25*	-27	14	3	-1	-7	-1	-5
CCC(=O)N(C)/C=C1\Sc2ccccc2C1=O	26*	-7	-134	-102	-17	-4	-10	-25
CCCCSCCCNC(=O)CCCN1C(=O)c2ccccc2Sc2ncccc21	-3	5	10	0	-3	7	nt	nt
Cc1cccc(OC(C)C(=O)N2CCN(Cc3ccc4c(c3)OCO4)CC2)c1 (stereo not given)	1	-11	1	1	-4	-9	nt	nt
c1ccc(Nc2ccccn2)nc1	25*	-5	15	1	-7	-3	1	-2
CCO[C@@H]1OC(C(=O)N2CCN(Cc3ccc4c(c3)OCO4)CC2)=C[C@H](c2ccc(Br)cc2)[C@H]1CCCO	4	-14	15	-1	-1	0	nt	nt
CCOC(CNC(=O)C1CCN(S(=O)(=O)c2ccc3nc4c(c(C(=O)O)c3c2)CCCCC4)CC1)OCC	-3	-3	15	0	7	9	nt	nt
O=C(Nc1ccccc1O)c1ccc(NC(=O)C2CC2)cc1	-6	-15	6	2	-11	-7	nt	nt
